We go through five compounds from article PMC4968691 (Inorganic chemistry, 2012).

SMILES strings stand for the structures.

A short description of data set [1]: ^177Lu/^64Cu human blood serum competition. The data set is classed as in vitro ADME. A digest of the protocol: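 Test chelator was labelled with 177Lu or 64Cu in 10 mM NaOAc pH 5.0 for 10 min at ambient temperature. Thawed human serum (750 µL), 300 µL complex and 450 µL PBS were run in triplicate at 37 °C and 550 rpm. Sampling was at 1.5/24 h (177Lu) and 1/20 h (64Cu). Aliquots were PBS-diluted, counted and passed through PD-10 size exclusion, and the PBS eluate was counted as serum-bound. Result is % chelate-bound.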

The nature of data set [2]: ^67Ga/^111In mouse serum competition. In kind it is in vitro ADME. Conditions: mouse blood serum. In a few lines: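 Test chelator (0.3 mg/mL) was labelled with 67Ga (NaOAc 10 mM, pH 4) or 111In (pH 5) for 10 min at ambient temperature. Complex was added to thawed mouse serum plus PBS in triplicate and held at ambient temperature. Sampling was at 15 min, 1 h and 2 h (67Ga) and 1 and 24 h (111In). Aliquots were diluted to 2.5 mL PBS, counted and loaded on PD-10. The 3.5 mL PBS eluate, holding protein-bound activity, was counted against pre-load activity.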

The nature of data set [3]: ^64Cu biodistribution in healthy nude athymic mice. The data set is classed as in vivo, mouse. Conditions: n = 4. A digest of the protocol: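 Healthy nude athymic mice received the HPLC-purified 64Cu complex by tail vein: ~30 µCi (~3 µg) in 200 µL of 2:1 saline:PBS, pH 7. Mice were killed by CO2 at 15 min, 1, 4 and 24 h (n = 4). Organs were rinsed, air-dried 5 min, weighed and gamma-counted. Counts were background- and decay-corrected, calibrated against 64Cu standards and expressed as %ID/g.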

For data set [4] the following is noted: 24 h, with both ^177Lu and ^111In; cited from earlier work.

Consider `O=C(O)CN1CCN(CC(=O)O)CCN(CC(=O)O)CCN(CC(=O)O)CC1` [DOTA, 1,4,7,10-tetraazacyclododecane-1,4,7,10-tetraacetic acid], for which the “long-term stability (% chelator-bound radiometal)” value in data set [1] (20 h, 37 °C, 550 rpm, ^64Cu, n = 3) is 74%.

In the case of `O=C(O)c1cccc(CN(CCN(Cc2cn(Cc3ccccc3)nn2)Cc2cccc(C(=O)O)n2)Cc2cn(Cc3ccccc3)nn2)n1` [H2azapa, N,N′-[1-Benzyl-1,2,3-triazole-4-yl]methyl-N,N′-[6-(carboxy)-pyridin-2-yl]-1,2-diaminoethane], in data set [2] (24 h, ^111In complex), the “^111In transchelated by serum proteins” value is 35%. The “^64Cu transchelated to serum proteins” value in data set [1] (20 h, 37 °C) was found to be 2%. Moreover, the “^177Lu transchelated by serum proteins” value in data set [1] (24 h, ^177Lu complex) stood at 54%. The figures for the “organ uptake, heart” value in data set [3] (4 h post i.v. injection) and in data set [3] (24 h post i.v. injection) were 3.8 % ID/g and 3.4 % ID/g, respectively.

As for `O=C(O)CN(CCN(CC(=O)O)Cc1cccc(C(=O)O)n1)Cc1cccc(C(=O)O)n1` [H4octapa], in data set [4], the stable in serum is above 85% and the “transchelated by serum proteins” value is below 15%.

In the case of `O=C([O-])CN(CCN(CC(=O)[O-])CC(=O)[O-])CCN(CC(=O)[O-])CC(=O)[O-].[111In+3].[H+].[H+]` [[^111In(DTPA)]^2−], the “medium-term stability (% chelator-bound radiometal)” value in data set [2] (1 h, 25 °C, n = 3) is listed as 87 (±2) %. Moreover, the “long-term stability (% chelator-bound radiometal)” value in data set [2] (24 h, 25 °C, ^111In, n = 3) is on record as 88 (±2) %.

As for `O=C([O-])CN1CCN(CC(=O)[O-])CCN(CC(=O)[O-])CCN(CC(=O)[O-])CC1.[177Lu+3].[H+]` [[^177Lu(DOTA)]^−], the “medium-term stability (% chelator-bound radiometal)” value in data set [1] (1.5 h, 37 °C, 550 rpm, ^177Lu, n = 3) is recorded as 87.7 (±0.7) %. Also, the “long-term stability (% chelator-bound radiometal)” value in data set [1] (24 h, 37 °C, 550 rpm, ^177Lu, n = 3) is reported as 87 (±2) %.
